The values that follow come from ChEMBL document CHEMBL4020704, “Metabolite diversification by cultivation of the endophytic fungus Dothideomycete sp. in halogen containing media: Cultivation of terrestrial fungus in seawater” (Bioorg Med Chem, 2017).

By MIC is commonly meant the lowest concentration found to suppress growth. A higher MIC goes with weaker potency. The term IC50 denotes the point on the concentration scale where inhibition reaches its midpoint. Read a high IC50 as weaker potency in that assay.

Structures are written as SMILES. ≈ marks a conversion by molar mass, not a printed value. Calls of active or inactive are those of the source. The rule behind the calls is not given here.

One assay has as its system Bacillus cereus. Kind of assay: Antibacterial activity against Bacillus cereus after 20 hrs by broth microdilution method. The class given is functional. The gist of the method: (§1)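 Compounds dissolved in DMSO and two-fold serially diluted in 96-well plates, with final DMSO ≤0.5% (v/v). Inocula prepared in normal saline and adjusted to 0.5 McFarland turbidity. Plates incubated at 36 °C for 20 h, then absorbance read at 600 nm. MIC taken as the lowest concentration inhibiting growth.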

A further assay relates to Staphylococcus aureus. Kind of assay: Antibacterial activity against Staphylococcus aureus after 20 hrs by broth microdilution method. Format: functional. The gist of the method:
as §1
A general note: In broth dilution the organism is exposed to a series of concentrations in liquid medium.

Assay [1] deals with Staphylococcus epidermidis. Kind of assay: Antibacterial activity against Staphylococcus epidermidis after 20 hrs by broth microdilution method. Format: functional. Summed up:
as §1

For a further assay, the system named is Enterococcus faecalis. Kind of assay: Antibacterial activity against Enterococcus faecalis after 20 hrs by broth microdilution method. Format: functional. The gist of the method:
as §1

For another assay, the system named is Escherichia coli. Kind of assay: Antibacterial activity against Escherichia coli after 20 hrs by broth microdilution method. Format: functional. Summed up:
as §1

A further assay concerns Pseudomonas aeruginosa. Nature of the assay: Antibacterial activity against Pseudomonas aeruginosa after 20 hrs by broth microdilution method. The class given is functional. The gist of the method:
as §1

Another assay relates to Salmonella typhimurium. Kind of assay: Antibacterial activity against Salmonella typhimurium after 20 hrs by broth microdilution method. The class given is functional. The settings on record: Salmonella enterica subsp. enterica serovar Typhimurium. Summed up:
as §1

Another assay relates to Shigella flexneri. Nature of the assay: Antibacterial activity against Shigella flexneri after 20 hrs by broth microdilution method. The class given is functional. The gist of the method:
as §1

In a further assay the test system is HuCC-A1. Kind of assay: Cytotoxic activity against human HuCCa1 cells by MTT assay. Format: functional, cell-based. Summed up: (§2)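 Adherent cancer cell lines, viability read by MTT assay. Doxorubicin served as reference drug for A549, HepG2 and HuCCA-1, and etoposide also for HepG2. IC50 determined.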
For the next assay, the system named is HepG2. Nature of the assay: Cytotoxic activity against human HepG2 cells by MTT assay. Format: functional, cell-based. Summed up: as §2
In general terms: Formazan colour is commonly taken as a measure of viable cells.

For another assay, the system named is MOLT-3. Nature of the assay: Cytotoxic activity against human MOLT3 cells by XTT assay. The class given is functional, cell-based. Summed up: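 Non-adherent MOLT-3 leukemia cells, viability read by XTT assay. Etoposide served as reference drug. IC50 determined.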

As to `C/C(=C\C=C\[C@H](O)[C@H](C)O)[C@H](O)[C@H](C)C(=O)O[C@H]1C[C@H](C)C[C@@H]2C=C[C@H](C)[C@](C)(C(=O)[C@H](O)CO)[C@@H]12`, the outcome (in the assay on Bacillus cereus; with Staphylococcus aureus; in assay [1]; with Enterococcus faecalis; in the assay with Escherichia coli; with Pseudomonas aeruginosa) was inactive. Also, the result with Salmonella typhimurium, in the assay on Shigella flexneri, in the assay with HuCC-A1, in the assay on HepG2 and with MOLT-3 was inactive.
As for `CO[C@@H](/C=C/C=C(\C)[C@H](O)[C@H](C)C(=O)O[C@H]1C[C@H](C)C[C@@H]2C=C[C@H](C)[C@](C)(C(=O)[C@H](O)CO)[C@@H]12)[C@H](C)O`, the result (with Bacillus cereus; in the assay with Staphylococcus aureus; in [1]; with Enterococcus faecalis; in the assay on Escherichia coli; in the assay with Pseudomonas aeruginosa) was inactive. The result in the assay on Salmonella typhimurium, in the assay with Shigella flexneri, with HuCC-A1, in the assay with HepG2 and with MOLT-3 was inactive.
Turning to `C[C@H]1C=C[C@H]2C[C@@H](CO)C[C@H](O)[C@@H]2[C@@]1(C)C(=O)[C@H](O)CO`, the outcome (with Bacillus cereus; in the assay with Staphylococcus aureus; in [1]; in the assay with Enterococcus faecalis; in the assay with Escherichia coli; in the assay on Pseudomonas aeruginosa) was inactive. Moreover, the result in the assay on Salmonella typhimurium, in the assay on Shigella flexneri, with HuCC-A1, with HepG2 and in the assay with MOLT-3 was inactive.
Regarding `CC1=CC2=C(C[C@H](C)C3=CC(=O)CC(C)O3)C(=O)[C@](C)(O)[C@@H](O)C2=CO1` (stereo partly drawn), the result (in the assay on Bacillus cereus; in the assay on Staphylococcus aureus; in [1]; in the assay with Enterococcus faecalis; with Escherichia coli; in the assay on Pseudomonas aeruginosa) was inactive. The outcome in the assay on Salmonella typhimurium, in the assay on Shigella flexneri, with HuCC-A1, in the assay on HepG2 and in the assay on MOLT-3 was inactive.
`CC1=CC2=C(CC(C)C(=O)C[C@H](C)O)C(=O)[C@](C)(O)[C@@H](O)C2=CO1` (stereo partly drawn): the result (in the assay on Bacillus cereus; in the assay with Staphylococcus aureus; in assay [1]; with Enterococcus faecalis; with Escherichia coli; with Pseudomonas aeruginosa) was inactive. Further, the result in the assay on Salmonella typhimurium, in the assay with Shigella flexneri, in the assay with HuCC-A1, with HepG2 and in the assay with MOLT-3 was inactive.
For the compound `O=C(N[C@H](CO)[C@H](O)c1ccc([N+](=O)[O-])cc1)C(Cl)Cl` [CHLORAMPHENICOL], the minimum inhibitory concentration (MIC) (in the assay with Bacillus cereus; with Staphylococcus aureus; in [1]) was 0.78 µg/mL (≈ 2.41 µM) in each case.
For the compound `CN(C)[C@@H]1C(O)=C(C(N)=O)C(=O)[C@@]2(O)C(O)=C3C(=O)c4c(O)cccc4[C@@](C)(O)[C@H]3C[C@@H]12` [TETRACYCLINE], the minimum inhibitory concentration (MIC) against Bacillus cereus amounted to 6.25 µg/mL (≈ 14.1 µM); with Staphylococcus aureus, 0.78 µg/mL (≈ 1.76 µM); in assay [1], 1.56 µg/mL (≈ 3.51 µM).
Regarding `C[C@H]1C=C[C@H]2C[C@@](O)(CO)CC[C@@H]2[C@@]1(C)C(=O)CCO`, the result (with Bacillus cereus; in the assay on Staphylococcus aureus; in assay [1]; with Enterococcus faecalis; in the assay with Escherichia coli; with Pseudomonas aeruginosa) was inactive. Further, the outcome with Salmonella typhimurium, in the assay with Shigella flexneri, in the assay with HuCC-A1, in the assay on HepG2 and in the assay with MOLT-3 was inactive.
For the compound `CC1=CC2=C(C[C@@H](C)C3=CC(=O)CC(C)O3)C(=O)[C@](C)(O)[C@@H](O)C2=CO1` (stereo partly drawn), the result (with Bacillus cereus; in the assay on Staphylococcus aureus; in [1]; in the assay with Enterococcus faecalis; with Escherichia coli; in the assay on Pseudomonas aeruginosa) was inactive. Besides, the outcome in the assay on Salmonella typhimurium, in the assay with Shigella flexneri, with HuCC-A1, in the assay on HepG2 and with MOLT-3 was inactive.
As to `C/C(=C\C=C\[C@H](O)[C@@H](C)O)[C@H](O)[C@H](C)C(=O)O[C@H]1C[C@H](CO)C[C@@H]2C=C[C@H](C)[C@](C)(C(=O)CCO)[C@@H]12`, the outcome (with Bacillus cereus; in the assay on Staphylococcus aureus; in assay [1]; with Enterococcus faecalis; in the assay with Escherichia coli; in the assay on Pseudomonas aeruginosa) was inactive. Moreover, the outcome in the assay with Salmonella typhimurium, in the assay on Shigella flexneri, in the assay with HuCC-A1, in the assay on HepG2 and in the assay on MOLT-3 was inactive.
With `CO[C@@H](/C=C/C=C(\C)[C@H](O)[C@H](C)C(=O)O[C@H]1C[C@H](C)C[C@@H]2C=C[C@H](C)[C@](C)(C(=O)[C@H](O)CO)[C@@H]12)[C@@H](C)O`, the minimum inhibitory concentration (MIC) (in the assay on Bacillus cereus; against Staphylococcus aureus; in assay [1]) was 100 µg/mL (≈ 191 µM) throughout. Moreover, the result in the assay on Enterococcus faecalis, in the assay with Escherichia coli, with Pseudomonas aeruginosa, in the assay with Salmonella typhimurium, with Shigella flexneri and in the assay with HuCC-A1 was inactive. Further, the outcome in the assay on HepG2 and in the assay on MOLT-3 was inactive.
With `COc1cccc2c1C(=O)c1c(O)c3c(c(O)c1C2=O)C[C@@](O)(C(=O)CO)C[C@@H]3O[C@H]1C[C@H](N)[C@H](O)[C@H](C)O1` [DOXORUBICIN], it took 0.33 µg/mL (≈ 0.607 µM) to reach half-maximal inhibition with HuCC-A1 (IC50).
In the case of `COc1cc([C@@H]2c3cc4c(cc3[C@@H](O[C@@H]3O[C@@H]5CO[C@@H](C)O[C@H]5[C@H](O)[C@H]3O)[C@H]3COC(=O)[C@H]23)OCO4)cc(OC)c1O` [ETOPOSIDE], the values for the half-maximal inhibitory concentration (IC50) in the assay on HepG2 and in the assay with MOLT-3 were 24.3 µg/mL (≈ 41.3 µM) and 0.04 µg/mL (≈ 0.068 µM), respectively.
